Measured values taken from ChEMBL document CHEMBL3259739, “Synthesis and structure-activity relationship of trisubstituted thiazoles as Cdc7 kinase inhibitors” (Eur J Med Chem, 2014).

Key:
[1] = target: Cyclin-dependent kinase 18 (Homo sapiens) (UniProt Q07002); assay: Inhibition of PCTK3 (unknown origin) at 1 uM relative to control; conditions: values are per cent of control
How it was run: (§1)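 KinomeSCAN competitive binding panel of 100 kinases; compounds tested at 1 µM in duplicate; read-out is percent […] control.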

[2] = target: T1, Serine/threonine-protein kinase Chk1 (Homo sapiens) (UniProt O14757); assay: Inhibition of CHEK1 (unknown origin) at 1 uM relative to control; values are per cent of control
T1 sequence (whole entry): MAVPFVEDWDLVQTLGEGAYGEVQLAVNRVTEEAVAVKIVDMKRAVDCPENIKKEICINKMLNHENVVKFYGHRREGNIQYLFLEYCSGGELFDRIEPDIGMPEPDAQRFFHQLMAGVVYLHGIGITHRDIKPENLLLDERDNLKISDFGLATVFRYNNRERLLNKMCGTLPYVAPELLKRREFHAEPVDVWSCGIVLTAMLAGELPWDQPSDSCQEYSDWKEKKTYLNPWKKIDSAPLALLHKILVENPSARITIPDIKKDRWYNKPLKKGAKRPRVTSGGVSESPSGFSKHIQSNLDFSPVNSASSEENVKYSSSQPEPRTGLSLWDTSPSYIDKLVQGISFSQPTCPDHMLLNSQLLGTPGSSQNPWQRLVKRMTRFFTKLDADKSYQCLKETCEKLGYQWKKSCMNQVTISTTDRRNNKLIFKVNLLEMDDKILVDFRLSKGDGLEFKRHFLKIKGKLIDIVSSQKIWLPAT

[3] = target: Mitogen-activated protein kinase 1 (Homo sapiens) (UniProt P28482); assay: Inhibition of ERK2 (unknown origin) at 1 uM relative to control; values are per cent of control
Mitogen-activated protein kinase 1 (Homo sapiens), sequence (P28482 whole entry): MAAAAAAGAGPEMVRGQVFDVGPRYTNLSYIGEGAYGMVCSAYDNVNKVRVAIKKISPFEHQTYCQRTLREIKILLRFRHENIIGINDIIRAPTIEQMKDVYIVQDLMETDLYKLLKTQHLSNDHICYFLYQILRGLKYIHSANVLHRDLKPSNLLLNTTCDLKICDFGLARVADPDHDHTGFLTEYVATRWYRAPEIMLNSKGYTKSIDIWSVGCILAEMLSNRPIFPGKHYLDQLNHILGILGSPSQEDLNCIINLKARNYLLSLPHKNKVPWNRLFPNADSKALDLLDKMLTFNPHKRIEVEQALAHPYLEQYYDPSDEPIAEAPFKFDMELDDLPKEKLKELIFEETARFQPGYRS

[4] = target: Vascular endothelial growth factor receptor 2 (Homo sapiens) (UniProt P35968); assay: Inhibition of VEGFR2 (unknown origin) at 1 uM relative to control; conditions: values are per cent of control
Vascular endothelial growth factor receptor 2 (Homo sapiens), sequence (P35968 whole entry): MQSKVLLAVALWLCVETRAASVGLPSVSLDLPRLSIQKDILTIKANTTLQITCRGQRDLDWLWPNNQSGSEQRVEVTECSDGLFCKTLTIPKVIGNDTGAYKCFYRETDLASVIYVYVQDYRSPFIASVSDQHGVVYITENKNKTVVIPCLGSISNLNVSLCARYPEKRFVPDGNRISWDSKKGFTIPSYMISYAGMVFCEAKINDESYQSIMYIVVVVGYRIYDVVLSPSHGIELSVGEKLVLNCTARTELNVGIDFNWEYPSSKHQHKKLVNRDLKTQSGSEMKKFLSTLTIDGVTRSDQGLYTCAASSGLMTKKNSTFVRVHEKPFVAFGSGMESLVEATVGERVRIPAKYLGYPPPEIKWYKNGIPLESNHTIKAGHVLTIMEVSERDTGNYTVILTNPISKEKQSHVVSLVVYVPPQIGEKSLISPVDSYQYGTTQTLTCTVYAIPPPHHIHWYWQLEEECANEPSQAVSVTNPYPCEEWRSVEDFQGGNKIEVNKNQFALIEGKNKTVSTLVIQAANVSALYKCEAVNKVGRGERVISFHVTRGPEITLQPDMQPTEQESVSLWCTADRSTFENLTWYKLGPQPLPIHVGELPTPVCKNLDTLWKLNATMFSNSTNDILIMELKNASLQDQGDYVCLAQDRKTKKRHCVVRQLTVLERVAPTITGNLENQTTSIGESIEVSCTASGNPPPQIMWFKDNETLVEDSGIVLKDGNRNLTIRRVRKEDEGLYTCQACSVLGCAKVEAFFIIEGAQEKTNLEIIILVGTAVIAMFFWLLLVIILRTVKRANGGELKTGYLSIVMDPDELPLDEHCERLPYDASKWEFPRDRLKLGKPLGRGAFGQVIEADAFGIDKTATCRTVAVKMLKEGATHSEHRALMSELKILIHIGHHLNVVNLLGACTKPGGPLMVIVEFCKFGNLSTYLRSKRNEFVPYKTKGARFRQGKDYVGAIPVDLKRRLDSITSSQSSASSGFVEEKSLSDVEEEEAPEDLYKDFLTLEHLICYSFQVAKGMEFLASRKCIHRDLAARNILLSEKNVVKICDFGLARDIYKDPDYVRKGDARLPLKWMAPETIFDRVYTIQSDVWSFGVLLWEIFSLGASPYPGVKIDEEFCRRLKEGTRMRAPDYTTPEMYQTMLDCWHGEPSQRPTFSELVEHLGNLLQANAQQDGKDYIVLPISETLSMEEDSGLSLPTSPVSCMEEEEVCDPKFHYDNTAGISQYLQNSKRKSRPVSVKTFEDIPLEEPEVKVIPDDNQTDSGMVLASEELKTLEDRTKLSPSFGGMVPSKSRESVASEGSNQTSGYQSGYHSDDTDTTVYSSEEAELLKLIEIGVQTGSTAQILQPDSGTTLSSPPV

[5] = target: Serine/threonine-protein kinase 32B (Homo sapiens) (UniProt Q9NY57); assay: Inhibition of YANK2 (unknown origin) at 1 uM relative to control; conditions: values are per cent of control; how it was run: as §1
Serine/threonine-protein kinase 32B (Homo sapiens), sequence (Q9NY57 whole entry): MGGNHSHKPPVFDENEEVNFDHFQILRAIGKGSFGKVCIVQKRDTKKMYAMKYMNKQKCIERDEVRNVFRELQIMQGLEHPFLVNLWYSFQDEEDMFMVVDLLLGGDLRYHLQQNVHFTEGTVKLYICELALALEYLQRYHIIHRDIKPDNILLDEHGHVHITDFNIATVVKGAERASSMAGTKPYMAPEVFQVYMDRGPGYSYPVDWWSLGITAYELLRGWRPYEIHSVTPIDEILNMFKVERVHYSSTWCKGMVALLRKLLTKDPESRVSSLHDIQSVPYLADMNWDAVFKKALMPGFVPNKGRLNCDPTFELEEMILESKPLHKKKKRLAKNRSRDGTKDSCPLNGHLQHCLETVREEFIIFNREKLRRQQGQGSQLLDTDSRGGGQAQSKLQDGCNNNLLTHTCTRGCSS

[6] = target: Serine/threonine-protein kinase OSR1 (Homo sapiens) (UniProt O95747); assay: Inhibition of OSR1 (unknown origin) at 1 uM relative to control; values are per cent of control
[7] = target: Receptor-interacting serine/threonine-protein kinase 2 (Homo sapiens) (UniProt O43353); assay: Inhibition of RIPK2 (unknown origin) at 1 uM relative to control; conditions: values are per cent of control; how it was run: as §1
[8] = target: Mitogen-activated protein kinase 10 (Homo sapiens) (UniProt P53779); assay: Inhibition of JNK3 (unknown origin) at 1 uM relative to control; values are per cent of control
Mitogen-activated protein kinase 10 (Homo sapiens), sequence (P53779 whole entry): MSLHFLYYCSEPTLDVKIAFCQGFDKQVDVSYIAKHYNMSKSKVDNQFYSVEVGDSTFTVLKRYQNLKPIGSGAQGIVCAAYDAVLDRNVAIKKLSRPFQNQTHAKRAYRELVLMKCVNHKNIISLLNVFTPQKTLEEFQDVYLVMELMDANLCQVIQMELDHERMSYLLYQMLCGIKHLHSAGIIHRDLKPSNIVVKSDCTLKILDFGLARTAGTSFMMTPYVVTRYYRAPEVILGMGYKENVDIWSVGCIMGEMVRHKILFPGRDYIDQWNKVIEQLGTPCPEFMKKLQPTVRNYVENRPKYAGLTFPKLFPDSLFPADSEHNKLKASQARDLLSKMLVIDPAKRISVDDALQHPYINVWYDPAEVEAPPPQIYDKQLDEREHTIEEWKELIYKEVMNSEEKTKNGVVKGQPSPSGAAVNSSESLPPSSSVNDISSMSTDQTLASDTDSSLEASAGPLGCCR

[9] = target: T2, TGF-beta receptor type-1 (Homo sapiens) (UniProt P36897); assay: Inhibition of TGFBR1 (unknown origin) at 1 uM relative to control; conditions: values are per cent of control; how it was run: as §1
T2 sequence (whole entry): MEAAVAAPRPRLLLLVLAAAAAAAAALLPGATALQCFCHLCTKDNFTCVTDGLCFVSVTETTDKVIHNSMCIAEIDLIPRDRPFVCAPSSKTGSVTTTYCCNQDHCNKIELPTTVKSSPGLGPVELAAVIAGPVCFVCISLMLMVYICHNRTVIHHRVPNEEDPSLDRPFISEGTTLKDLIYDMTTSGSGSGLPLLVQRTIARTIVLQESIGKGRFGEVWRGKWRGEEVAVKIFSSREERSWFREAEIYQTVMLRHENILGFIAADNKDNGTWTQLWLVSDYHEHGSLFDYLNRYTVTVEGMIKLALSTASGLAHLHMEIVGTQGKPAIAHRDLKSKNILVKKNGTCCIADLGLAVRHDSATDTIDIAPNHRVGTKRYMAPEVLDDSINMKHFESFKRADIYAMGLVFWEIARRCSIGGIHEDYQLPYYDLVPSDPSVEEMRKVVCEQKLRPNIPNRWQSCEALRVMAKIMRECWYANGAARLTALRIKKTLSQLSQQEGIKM

[10] = target: Tyrosine-protein kinase BTK (Homo sapiens) (UniProt Q06187); assay: Inhibition of BTK (unknown origin) at 1 uM relative to control; values are per cent of control
Tyrosine-protein kinase BTK (Homo sapiens), sequence (Q06187 whole entry): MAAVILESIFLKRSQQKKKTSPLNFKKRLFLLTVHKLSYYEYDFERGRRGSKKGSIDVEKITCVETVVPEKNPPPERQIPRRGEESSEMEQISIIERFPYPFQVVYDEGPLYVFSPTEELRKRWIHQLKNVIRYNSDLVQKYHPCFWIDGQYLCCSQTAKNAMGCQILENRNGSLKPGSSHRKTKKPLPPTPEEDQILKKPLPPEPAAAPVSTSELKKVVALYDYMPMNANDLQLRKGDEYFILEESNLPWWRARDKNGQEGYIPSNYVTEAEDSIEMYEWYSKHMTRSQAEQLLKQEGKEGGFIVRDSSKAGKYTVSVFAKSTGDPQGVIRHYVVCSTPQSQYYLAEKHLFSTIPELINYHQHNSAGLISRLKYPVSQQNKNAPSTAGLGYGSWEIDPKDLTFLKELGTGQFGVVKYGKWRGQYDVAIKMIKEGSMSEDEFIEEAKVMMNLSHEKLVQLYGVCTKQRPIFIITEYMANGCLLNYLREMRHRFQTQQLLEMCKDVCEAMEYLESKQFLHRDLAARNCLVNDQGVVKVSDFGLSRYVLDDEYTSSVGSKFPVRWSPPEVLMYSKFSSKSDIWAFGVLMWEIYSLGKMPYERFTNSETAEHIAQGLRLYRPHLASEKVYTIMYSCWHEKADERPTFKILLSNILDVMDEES

[11] = target: Rho-associated protein kinase 2 (Homo sapiens) (UniProt O75116); assay: Inhibition of ROCK2 (unknown origin) at 1 uM relative to control; conditions: values are per cent of control; how it was run: as §1
[12] = target: Serine/threonine-protein kinase PAK 2 (Homo sapiens) (UniProt Q13177); assay: Inhibition of PAK2 (unknown origin) at 1 uM relative to control; conditions: values are per cent of control; how it was run: as §1
Serine/threonine-protein kinase PAK 2 (Homo sapiens), sequence (Q13177 whole entry): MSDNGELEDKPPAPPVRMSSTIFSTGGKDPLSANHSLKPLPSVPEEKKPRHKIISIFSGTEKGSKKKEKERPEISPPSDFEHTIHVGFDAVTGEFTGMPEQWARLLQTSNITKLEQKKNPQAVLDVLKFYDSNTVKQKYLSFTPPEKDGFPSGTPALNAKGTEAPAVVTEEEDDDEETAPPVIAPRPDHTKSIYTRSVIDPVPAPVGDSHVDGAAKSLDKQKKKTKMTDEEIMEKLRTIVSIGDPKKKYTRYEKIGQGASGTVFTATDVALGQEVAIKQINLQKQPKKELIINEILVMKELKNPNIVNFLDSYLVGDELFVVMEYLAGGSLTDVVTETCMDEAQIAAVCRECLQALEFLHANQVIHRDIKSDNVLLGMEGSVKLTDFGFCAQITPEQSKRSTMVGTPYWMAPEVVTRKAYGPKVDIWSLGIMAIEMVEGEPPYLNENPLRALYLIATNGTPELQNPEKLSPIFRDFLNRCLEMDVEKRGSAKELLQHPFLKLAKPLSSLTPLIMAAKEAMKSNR

[13] = target: Interferon-induced, double-stranded RNA-activated protein kinase (Homo sapiens) (UniProt P19525); assay: Inhibition of PRKR (unknown origin) at 1 uM relative to control; conditions: values are per cent of control; how it was run: as §1
Interferon-induced, double-stranded RNA-activated protein kinase (Homo sapiens), sequence (P19525 whole entry): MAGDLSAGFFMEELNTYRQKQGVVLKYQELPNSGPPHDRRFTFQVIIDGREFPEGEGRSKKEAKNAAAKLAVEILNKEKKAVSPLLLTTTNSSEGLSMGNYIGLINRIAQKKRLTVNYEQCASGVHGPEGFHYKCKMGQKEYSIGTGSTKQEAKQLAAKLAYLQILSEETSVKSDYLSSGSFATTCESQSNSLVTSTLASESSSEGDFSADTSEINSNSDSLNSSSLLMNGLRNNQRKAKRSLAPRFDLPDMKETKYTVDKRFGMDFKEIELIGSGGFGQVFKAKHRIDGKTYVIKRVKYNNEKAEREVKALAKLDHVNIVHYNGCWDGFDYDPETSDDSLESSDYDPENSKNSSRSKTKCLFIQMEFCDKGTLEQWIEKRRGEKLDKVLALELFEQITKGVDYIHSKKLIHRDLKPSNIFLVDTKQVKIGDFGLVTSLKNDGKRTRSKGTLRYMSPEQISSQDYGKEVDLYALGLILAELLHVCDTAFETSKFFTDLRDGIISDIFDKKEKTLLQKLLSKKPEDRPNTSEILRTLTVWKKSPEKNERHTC

[14] = target: Mitogen-activated protein kinase kinase kinase kinase 1 (Homo sapiens) (UniProt Q92918); assay: Inhibition of HPK1 (unknown origin) at 1 uM relative to control; values are per cent of control
[15] = Intrinsic clearance in rat liver microsomes at 1 uM after 30 mins by reverse phase HPLC analysis in presence of NADPH; assay type: ADME; conditions: read-out: CLH
How it was run: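 Reactions were stopped with MeCN after 0 or 30 min. Samples were analysed by reverse-phase HPLC–tandem MS to give intrinsic clearance (µl/min/mg).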

[16] = target: High affinity nerve growth factor receptor (Homo sapiens) (UniProt P04629); assay: Inhibition of TRKA (unknown origin) at 1 uM relative to control; conditions: values are per cent of control; how it was run: as §1
[17] = target: Tyrosine-protein kinase Fyn (Homo sapiens) (UniProt P06241); assay: Inhibition of FYN (unknown origin) at 1 uM relative to control; values are per cent of control
Tyrosine-protein kinase Fyn (Homo sapiens), sequence (P06241 2-537 limits assumed): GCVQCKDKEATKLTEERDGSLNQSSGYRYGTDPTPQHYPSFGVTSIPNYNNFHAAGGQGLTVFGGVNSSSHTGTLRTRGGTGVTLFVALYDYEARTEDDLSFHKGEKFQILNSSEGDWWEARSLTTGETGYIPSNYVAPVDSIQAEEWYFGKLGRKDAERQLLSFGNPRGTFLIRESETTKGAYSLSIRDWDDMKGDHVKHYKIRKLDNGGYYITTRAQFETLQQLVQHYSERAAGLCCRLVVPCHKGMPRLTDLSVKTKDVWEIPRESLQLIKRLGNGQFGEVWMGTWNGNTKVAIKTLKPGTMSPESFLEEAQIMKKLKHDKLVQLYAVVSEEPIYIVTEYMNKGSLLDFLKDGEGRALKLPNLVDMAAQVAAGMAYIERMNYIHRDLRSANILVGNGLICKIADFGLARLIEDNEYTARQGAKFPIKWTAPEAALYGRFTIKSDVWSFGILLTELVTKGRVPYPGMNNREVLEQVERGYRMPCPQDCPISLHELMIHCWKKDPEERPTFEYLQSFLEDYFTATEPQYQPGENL

[18] = target: Fibroblast growth factor receptor 1 (Homo sapiens) (UniProt P11362); assay: Inhibition of FGFR1 (unknown origin) at 1 uM relative to control; values are per cent of control

SMILES | residual binding, % of control [1] | residual activity [2] | residual activity [3] | residual binding, % of control [4] | residual binding, % of control [5] | residual activity [6] | residual binding, % of control [7] | residual activity [8] | residual binding, % of control [9] | residual activity [10] | residual binding, % of control [11] | residual binding, % of control [12] | residual binding, % of control [13] | residual activity [14] | microsomal CLint at 1 µM [15] | residual binding, % of control [16] | residual activity [17] | residual activity [18]
CCOC(=O)c1sc(-c2ccncc2)nc1O | 76% | 100% | 93% | 74% | 82% | 100% | 99% | 93% | 100% | 92% | 92% | 99% | 92% | 81% | < 14 µL/min/mg | 100% | 100% | 89%
COc1ccc(-c2nc(-c3ccnc(N)n3)sc2C(N)=O)c(Cl)c1 | 100% | 78% | 82% | 92% | 88% | 92% | 96% | 46% | 72% | 76% | 27% | 89% | 92% | 100% | 99 µL/min/mg | 92% | 87% | 100%
NC(=O)c1sc(-c2ccnc(N)n2)nc1-c1ccc(Cl)cc1Cl | 100% | 100% | 79% | 56% | 100% | 82% | 82% | 83% | 91% | 75% | 34% | 100% | 68% | 64% | 22 µL/min/mg | 100% | 76% | 87%
